Results published in publication PMC3051377 (British Journal of Pharmacology, 2011).
Like-named read-outs stand apart in the source and are kept apart here.

How the values were obtained:
[1] = molecular target: T1, human M2 muscarinic receptor (Homo sapiens, UniProt P08172); assay: Agonist-stimulated [35S]GTPγS binding to membranes from M2 CHO cells; type: biochemical; details: for nH: Hill coefficient, Eqn 2
T1 sequence (P08172 1-466): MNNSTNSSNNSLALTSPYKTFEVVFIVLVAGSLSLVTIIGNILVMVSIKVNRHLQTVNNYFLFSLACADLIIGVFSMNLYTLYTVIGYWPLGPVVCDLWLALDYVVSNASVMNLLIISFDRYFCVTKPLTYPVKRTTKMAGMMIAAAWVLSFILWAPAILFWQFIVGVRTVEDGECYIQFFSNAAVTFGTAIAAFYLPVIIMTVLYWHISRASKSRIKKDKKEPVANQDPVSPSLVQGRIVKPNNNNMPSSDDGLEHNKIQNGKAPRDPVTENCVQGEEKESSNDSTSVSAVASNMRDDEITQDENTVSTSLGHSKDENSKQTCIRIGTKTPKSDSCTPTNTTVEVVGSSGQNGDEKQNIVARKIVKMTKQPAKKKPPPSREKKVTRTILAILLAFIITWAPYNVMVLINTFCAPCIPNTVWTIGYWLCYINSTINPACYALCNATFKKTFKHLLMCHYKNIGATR

[2] = test system: wild-type (non-transfected) CHO cells; assay: [35S]GTPγS binding at wild-type; type: biochemical, Chinese hamster
Method in brief: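 Membranes were incubated 60 min with 50 µM GDP and agonist. They were then incubated with 500 pM [³⁵S]GTPγS for 20 min at 30°C in 100 mM NaCl, 20 mM Na-HEPES, 10 mM MgCl₂ (pH 7.4) with 1 mM DTT, about 10 µg protein per sample. Non-specific binding was taken with 1 µM GTPγS. Read-out was filtration and scintillation counting.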

[3] = test system: G-proteins in GDP-less membranes of CHO-M2 cells; assay: Kinetics of [35S]GTPγS binding to GDP-less membranes; design: species or system Chinese hamster; details: for Beq of [35S]GTPγS: GDP-less membranes
Method in brief: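 GDP-less CHO-M2 membranes, 30°C. Association of 1 nM [³⁵S]GTPγS was measured after 20 min pre-incubation with buffer or 100 µM agonist, ±50 µM GDP. For dissociation, membranes were preloaded 90 min with 1 nM [³⁵S]GTPγS ±50 µM GDP, then chased with 1 µM GTPγS alone or with agonist. Filtration on glass-fibre filters, scintillation counting. Three experiments in quadruplicate; exponential association/dissociation fits.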

[4] = test system: G-proteins in GDP-less membranes of CHO-M2 cells; assay: Kinetics of [3H]GDP binding to GDP-less membranes; design: species or system Chinese hamster
Method in brief: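 GDP-less CHO-M2 membranes, 30°C. Association of 500 nM [³H]GDP was measured after 20 min pre-incubation with buffer, 10 or 100 µM agonist, or 0.1 µM antagonist. For dissociation, membranes were prelabelled with 500 nM [³H]GDP for 180 min, then chased with 50 µM GDP alone or with ligand. Slow and fast rate constants came from biphasic fits.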

[5] = molecular target: T2, M2 receptor-G-protein complex (Homo sapiens, UniProt P08172); type: binding; details: for factor of cooperativity α between binding of [3H]GDP and agonist (pα): 10 µM [3H]GDP, GDP-less membranes, n=3
T2 sequence (P08172 1-466): T1 sequence (P08172 1-466)

[6] = molecular target: T2, M2 receptor-G-protein complex; type: binding; details: for reduction of agonist affinity by GDP (factor of cooperativity β): Eqn 8, GDP-less membranes, 1 nM [3H]NMS
Gi/o G-proteins [7] = molecular target: T3, Gi/o G-proteins (Homo sapiens, UniProt P08172); assay: biochemical; type: biochemical, Chinese hamster; details: Gi/o
T3 sequence (P08172 1-466): T1 sequence (P08172 1-466)

Gs/olf G-proteins [8] = molecular target: T4, Gs/olf G-proteins (Homo sapiens, UniProt P08172); assay: biochemical; type: biochemical, Chinese hamster; details: Gs/olf
T4 sequence (P08172 1-466): T1 sequence (P08172 1-466)

Gq/11 G-proteins [9] = molecular target: T5, Gq/11 G-proteins (Homo sapiens, UniProt P08172); assay: [35S]GTPγS binding to Gq/11 G-proteins; type: biochemical, Chinese hamster; details: Gq/11
T5 sequence (P08172 1-466): T1 sequence (P08172 1-466)

Gi/o G-proteins [10] = assay: Kinetics of 500 nM [3H]GDP binding to Gi/o G-proteins; design: species or system Chinese hamster
Gs/olf G-proteins [11] = assay: Kinetics of 500 nM [3H]GDP binding to Gs/olf G-proteins; design: species or system Chinese hamster
Gi/o G-proteins [12] = molecular target: T3, Gi/o G-proteins; assay: biochemical; type: binding, Chinese hamster; details: Gi/o; for pα: cooperativity between agonist and [3H]GDP binding
Gs/olf G-proteins [13] = molecular target: T4, Gs/olf G-proteins; assay: biochemical; type: binding, Chinese hamster; details: Gs/olf; for pα: cooperativity between agonist and [3H]GDP binding
Gq/11 G-proteins [14] = molecular target: T5, Gq/11 G-proteins; type: binding, Chinese hamster; details: Gq/11; for pα: cooperativity between agonist and [3H]GDP binding
[15] = molecular target: T1, human M2 muscarinic receptor; assay: Competition of agonists with 1 nM [3H]NMS binding; details: for pKi: monophasic
[16] = test system: G-proteins in GDP-less membranes of CHO-M2 cells; assay: Equilibrium [3H]GDP binding to GDP-less membranes; design: species or system Chinese hamster
Method in brief: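 GDP-less membranes from CHO-M2 cells were made by treatment with 1 M ammonium sulphate for 3 h at 4°C, then renatured 1 h in 20% glycerol. Incubation was 5 h at 30°C in 100 mM NaCl, 20 mM Na-HEPES, 10 mM MgCl₂ (pH 7.4) with 1 mM DTT. Assays were homologous competition at 1 or 5 µM [³H]GDP, plus saturation. Non-specific binding was taken with 50 µM GDP. Three experiments, quadruplicate; Hill-equation fits.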

[17] = 100 µM carbachol, presence of 50 µM GDP
[18] = equilibrium dissociation constant of agonist, Eqn 7

C[N+](C)(C)CCOC(N)=O [Carbachol]
maximal increase of [35S]GTPγS binding (Emax) [1]: threefold
nH [1]: 0.81 ± 0.05
effect on [35S]GTPγS binding [2]: no effect
effect on kinetics of [35S]GTPγS binding ([3]; 100 µM carbachol, absence of GDP): did not change
effect on rate of dissociation of [35S]GTPγS [3, 17]: no effect
increase of equilibrium binding of [35S]GTPγS [3, 17]: fourfold
Beq of [35S]GTPγS ([3]; 50 µM GDP +100 µM carbachol): 4.85 ± 0.19 ^*a fmol·µg^−1protein
Beq of [35S]GTPγS ([3]; no GDP, +100 µM carbachol): 5.70 ± 0.25 fmol·µg^−1protein
slowing of [3H]GDP association, faster fraction ([4]; 10 µM carbachol): twofold
factor of cooperativity α between binding of [3H]GDP and agonist (pα) [5]: −2.3 ± 0.2
reduction of agonist affinity by GDP (factor of cooperativity β) [6]: 200 fold
EMAX (Gi/o G-proteins [7]): 2.89 ± 0.06 fold increase over basal binding
EMAX (Gs/olf G-proteins [8]): 1.82 ± 0.05 fold increase over basal binding
EMAX (Gq/11 G-proteins [9]): 1.61 ± 0.02 fold increase over basal binding
Beq1 of [3H]GDP (Gi/o G-proteins [10]; 10 µM carbachol): 1.7 ± 0.2 fmol·µg^−1 protein
decrease of [3H]GDP equilibrium binding (Gi/o G-proteins [10]; 10 µM carbachol): 1.8 fold
f2 of [3H]GDP dissociation (Gi/o G-proteins [10]; 10 µM carbachol): 38 ± 4%
Beq1 of [3H]GDP (Gi/o G-proteins [10]; 100 µM carbachol): 0.35 ± 0.03 fmol·µg^−1 protein
decrease of [3H]GDP equilibrium binding (Gi/o G-proteins [10]; 100 µM carbachol): ninefold
f2 of [3H]GDP dissociation (Gi/o G-proteins [10]; 100 µM carbachol): 36 ± 5%
slowing of association of [3H]GDP in comparison to fast sites (Gi/o G-proteins [10]; 100 µM carbachol): 12 fold
Beq of [3H]GDP (Gs/olf G-proteins [11]; 10 µM carbachol): 0.43 ± 0.02 fmol·µg^−1 protein
decrease of [3H]GDP equilibrium binding (Gs/olf G-proteins [11]; 10 µM carbachol): 1.9 fold
Beq of [3H]GDP (Gs/olf G-proteins [11]; 100 µM carbachol): 0.10 ± 0.01 fmol·µg^−1 protein
decrease of [3H]GDP equilibrium binding (Gs/olf G-proteins [11]; 100 µM carbachol): 8.1 fold
effect on [3H]GDP binding association rate (Gs/olf G-proteins [11]; 10 and 100 µM carbachol): no effect
pα (Gi/o G-proteins [12]): −2.3 ± 0.2
pα (Gs/olf G-proteins [13]): −1.2 ± 0.1
pα (Gq/11 G-proteins [14]): −0.85 ± 0.09

C[N+](C)(C)Cc1ccco1 [Furmethide]
maximal increase of [35S]GTPγS binding (Emax) [1]: 3.1 fold increase
EMAX [fold over basal] ([1]; 500 pM [35S]GTPγS, 50 µM GDP): 3.12 ± 0.08 fold over basal
nH [1]: 0.82 ± 0.05
EC50 ([1]; read-out: half-effective concentrations (EC50), stimulation of [35S]GTPγS binding): 7 µM
pKi ([15]; +1 µM GTPγS): 4.76 ± 0.05
pKi ([15]; +50 µM GDP): 4.77 ± 0.05
pKi high ([15]; Control (crude membranes)): 7.12 ± 0.09
pKi low ([15]; Control (crude membranes)): 4.78 ± 0.08
flow[%] ([15]; Control (crude membranes), fraction of receptors in low-affinity state): 50 ± 9%
flow[%] ([15]; GDP-less membranes): 9.6 ± 3.8 %
pKi high ([15]; GDP-less membranes): 7.77 ± 0.08
pKi low ([15]; GDP-less membranes): 4.87 ± 0.09
factor of cooperativity α between binding of [3H]GDP and agonist (pα) [5]: −2.4 ± 0.3
reduction of agonist affinity by GDP (factor of cooperativity β) [6]: 250 fold
EMAX (Gi/o G-proteins [7]): 2.95 ± 0.09 fold increase over basal binding
pEC50 (Gi/o G-proteins [7]): 5.34 ± 0.10
EMAX (Gs/olf G-proteins [8]): 1.70 ± 0.02 fold increase over basal binding
pEC50 (Gs/olf G-proteins [8]): 4.76 ± 0.03
EMAX (Gq/11 G-proteins [9]): 1.20 ± 0.01 fold increase over basal binding
pEC50 (Gq/11 G-proteins [9]): 4.72 ± 0.06
pα (Gi/o G-proteins [12]): −2.4 ± 0.2
pKA (Gi/o G-proteins [12]; [18]): 7.13 ± 0.05
pα (Gs/olf G-proteins [13]): −1.0 ± 0.1
pKA (Gs/olf G-proteins [13]; [18]): 7.10 ± 0.05
pα (Gq/11 G-proteins [14]): −0.32 ± 0.05
pKA (Gq/11 G-proteins [14]; [18]): 7.17 ± 0.06

Nc1nc2c(ncn2[C@@H]2O[C@H](COP(=O)(O)OP(=O)(O)O)[C@@H](O)[C@H]2O)c(=O)[nH]1 [GDP, guanosine diphosphate]
Beq of [35S]GTPγS ([3]; 50 µM GDP): 1.21 ± 0.12 fmol·µg^−1protein
decrease of equilibrium binding of [35S]GTPγS ([3]; addition of 50 µM GDP): 4.7 fold
effect on rate of dissociation of [35S]GTPγS ([3]; addition of 50 µM GDP): did not change
slowing of rate of association of [35S]GTPγS ([3]; addition of 50 µM GDP): 3.2 fold
koff fast ([4]; 500 nM [3H]GDP, no ligand): 0.00122 s⁻¹
sites with koff slow ([4]; 500 nM [3H]GDP, no ligand): 40%
IC50 ([16]; read-out: IC50, homologous competition, 1 µM [3H]GDP): 4.48 µM
IC50 ([16]; read-out: IC50, homologous competition, 5 µM [3H]GDP): 8.55 µM
Kd ([16]; read-out: KD for [3H]GDP from homologous competition): 3.49 µM
Kd ([16]; read-out: KD, saturation binding, 0.3 to 10 µM [3H]GDP): 3.47 ± 0.03 µM
equilibrium dissociation constant for [3H]GDP (pKA) ([5]; Eqn 7, all four agonists, mean ± SD, n=12): 5.51 ± 0.05
factor of cooperativity α between [3H]NMS and GDP ([6]; GDP-less membranes): 1
effect of GDP on [3H]NMS binding ([6]; absence of agonist): no effect
Beq1 (Gi/o G-proteins [10]; Control): 2.1 ± 0.2 fmol·µg^−1 protein
Beq2 (Gi/o G-proteins [10]; Control): 1.1 ± 0.1 fmol·µg^−1 protein
f2 (Gi/o G-proteins [10]; Control): 37 ± 5%
koff1 (Gi/o G-proteins [10]; Control): 0.00583 ± 0.0005 s⁻¹
koff2 (Gi/o G-proteins [10]; Control): 0.000667 ± 6.7e-05 s⁻¹
Beq, mono-exponential fit (Gi/o G-proteins [10]; control conditions (absence of carbachol), n=3): 2.8 ± 0.3 fmol·µg·prot^−1
Beq (Gs/olf G-proteins [11]; Control): 0.81 ± 0.04 fmol·µg^−1 protein
koff (Gs/olf G-proteins [11]; Control): 0.00112 ± 0.00012 s⁻¹
